# Measured values: ChEMBL document CHEMBL1126880, “3-Acyl-4-hydroxyquinolin-2(1H)-ones. Systemically active anticonvulsants acting by antagonism at the glycine site of the N-methyl-D-aspartate receptor complex” (J Med Chem, 1993)
# Species on record: Rattus norvegicus
# Assay: Antagonistic activity against NMDA-induced response in rat cortical slice
# Assay type: functional
# Summary of the method: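 Rat cortical slices were challenged with NMDA, with and without antagonist. Apparent Kb was calculated from the rightward shift of the NMDA concentration-response curve. Values are means of at least three experiments, with maximum variance (geometric mean) of 15%.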
row,SMILES,Kb [µM]
1,CCOC(=O)C1C(=O)Nc2cc(Cl)ccc2C1=O (stereo not drawn),65.4
2,O=C(Cc1ccccc1)c1c(O)c2ccc(Cl)cc2[nH]c1=O,3.92
3,O=C(c1c(O)nc2cc(Cl)ccc2c1O)C1CC1,3.39
4,COC(=O)C1C(=O)Nc2cc(Cl)ccc21 (stereo not drawn),441

# Test system: Mus musculus
# Assay: Effective dose of compound required to protect audiogenic seizure in DBA/2 mice administered ip
# Assay type: functional
# Summary of the method: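 DBA/2 mice received compound intraperitoneally 30 min before audiogenic seizure induction. Protection was reported as an ED50 or as number protected/number tested at a single dose.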
row,SMILES,ED50 [mg/kg]
1,O=C(Cc1ccccc1)c1c(O)c2ccc(Cl)cc2[nH]c1=O,31.6
2,O=C(c1c(O)nc2cc(Cl)ccc2c1O)C1CC1,4.1

# Target: Glutamate NMDA receptor
# Assay: Binding affinity towards NMDA receptor to displace [3H]-L-689,560 from rat cortical membranes
row,IC50 [µM],SMILES
1,6.4,COC(=O)c1c(O)c2ccc(Cl)cc2[nH]c1=O
2,7.12,O=C(OCCc1ccccc1O)c1c(O)nc2cc(Cl)ccc2c1O
3,25.4,CCOC(=O)c1c(O)c2ccc([N+](=O)[O-])cc2[nH]c1=O
4,2.62,O=C(OCCCCc1cccc(O)c1)c1c(O)nc2cc(Cl)ccc2c1O
5,> 100,O=C1CC(=O)c2ccc(Cl)cc2N1
6,> 10,O=C(SCCc1ccccc1)c1c(O)nc2cc(Cl)ccc2c1O
7,0.17,O=C(OCC#Cc1cccc(O)c1)c1c(O)c2ccc(Cl)cc2[nH]c1=O
8,> 100,CC(=O)c1c(O)nc2cc(Cl)ccc2c1O
9,9,C#CCOC(=O)c1c(O)nc2cc(Cl)ccc2c1O
10,> 100,NC(=O)c1c(O)nc2cc(Cl)ccc2c1O
11,16.7,CCOC(=O)C1C(=O)Nc2cc(Cl)ccc2C1=O (stereo not drawn)
12,> 1000,CCOC(=O)c1c(O)nc2cccc(C)c2c1O
13,0.27,COc1cccc(C#CCOC(=O)c2c(O)nc3cc(Cl)ccc3c2O)c1
14,2.64,O=C(OCCCc1cccc(O)c1)c1c(O)nc2cc(Cl)ccc2c1O
15,6.32,O=C(NO)c1c(O)nc2cc(Cl)ccc2c1O
16,3.09,CONC(=O)c1c(O)nc2cc(Cl)ccc2c1O
17,10.5,CCOC(=O)c1c(O)nc2cc([N+](=O)[O-])c([N+](=O)[O-])cc2c1O
18,6.42,C=CCOC(=O)c1c(O)c2ccc(Cl)cc2[nH]c1=O
19,> 100,CCCOC(=O)c1c(O)nc2cc(Cl)ccc2c1O
20,3.16,O=C1Nc2cc(Cl)ccc2C(=O)C1C(=O)c1ccccc1 (stereo not drawn)
21,6.85,O=C(c1cccnc1)c1c(O)nc2cc(Cl)ccc2c1O
22,6.13,O=C(OCc1cccc(O)c1)c1c(O)nc2cc(Cl)ccc2c1O
23,> 100,O=C(c1c(O)nc2cc(Cl)ccc2c1O)C1CCCCC1
24,> 100,CCOC(=O)C1Oc2ccc(Cl)cc2NC1=O (stereo not drawn)

row,IC50 [µM],SMILES
1,13.6,COC(=O)C1C(=O)Nc2cc(Cl)ccc2S1(=O)=O (stereo not drawn)
2,26,CCOC(=O)c1c(O)nc2cc(C#N)ccc2c1O
3,0.93,O=C(Cc1ccccc1)c1c(O)c2ccc(Cl)cc2[nH]c1=O
4,> 100,O=C(NOCc1ccccc1)c1c(O)nc2cc(Cl)ccc2c1O
5,> 100,CN(Cc1ccccc1)C(=O)c1c(O)nc2cc(Cl)ccc2c1O
6,1.82,O=C(OCCc1cccc(O)c1)c1c(O)nc2cc(Cl)ccc2c1O
7,2.39,O=C(c1ccco1)c1c(O)nc2cc(Cl)ccc2c1O
8,1.07,O=C(Cc1cccs1)c1c(O)nc2cc(Cl)ccc2c1O
9,> 100,O=C(NCCc1ccc(O)cc1)c1c(O)nc2cc(Cl)ccc2c1O
10,> 100,O=C(CCc1ccccc1)c1c(O)nc2cc(Cl)ccc2c1O
11,0.43,O=C(OCCc1c[nH]c2ccccc12)c1c(O)nc2cc(Cl)ccc2c1O
12,> 100,COC(=O)C1C(=O)Nc2cc(Cl)ccc21 (stereo not drawn)
13,9.3,O=C(c1c(O)nc2cc(Cl)ccc2c1O)N(O)CCc1ccccc1
14,12.3,CCOC(=O)c1c(O)nc2cc(C(F)(F)F)ccc2c1O
15,> 100,CCOC(=O)c1c(O)nc2ccc(Cl)cc2c1O
16,27.5,O=C(OCCc1ccccn1)c1c(O)nc2cc(Cl)ccc2c1O
17,> 100,O=C1CS(=O)(=O)c2ccc(Cl)cc2N1
18,3,O=C(OCCc1cccs1)c1c(O)nc2cc(Cl)ccc2c1O
19,1.97,O=C(c1ccsc1)c1c(O)nc2cc(Cl)ccc2c1O
20,47.1,CON(C)C(=O)c1c(O)nc2cc(Cl)ccc2c1O
21,> 100,CCOC(=O)c1c(O)nc2ccccc2c1O
22,> 100,CCOC(=O)c1c(O)nc2c(C)cccc2c1O
23,2.93,O=C(OCCc1ccc(O)cc1)c1c(O)nc2cc(Cl)ccc2c1O
